According to ChEMBL document CHEMBL4145574, “Inhibition of Breast Cancer Cell Migration by Cyclotides Isolated from Pombalia calceolaria” (J Nat Prod, 2018):
Where a SMILES comes first, the peptide text is derived from it. Bridges are numbered along the chain shown (N, C = ends).

How the values were obtained:
MDA-MB-231 [1] = experiment: Cytotoxicity against human MDA-MB-231 cells assessed as cell death after 24 hrs by MTS assay; format: functional, cell-based; conditions: MDA-MB-231, 24 h
Summary of the method: (§1)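 MDA-MB-231 cells in DMEM with 10% FBS at 37 °C, 5% CO2, seeded at 4 × 10^3 cells/well. After 24 h, seven concentrations (20−0.03 μM) were added in triplicate, with doxorubicin as control. After 24 h exposure, MTS was added for 4 h at 37 °C and absorbance read at 490 nm. Viability is relative to control wells; IC50 is from nonlinear regression. At least two independent experiments.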

MDA-MB-231 [2] = experiment: Cytotoxicity against human MDA-MB-231 cells assessed as cell detachment at 2 to 5 uM; format: cell-based; conditions: mda-mb-231, 5 µM
Summary of the method: (§2)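 Toxicity was judged visually during the wound-healing assay. MDA-MB-231 monolayers were scratched, then incubated 22 h at 37 °C in medium with 10% FBS and compound at 10, 5, 2 or 1 μM. Cells were scored for detachment and for morphological change (volume reduction, membrane disintegration).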

MDA-MB-231 [3] = experiment: Cytotoxicity against human MDA-MB-231 cells assessed as reduction in cell volume at 2 to 5 uM; format: cell-based; conditions: mda-mb-231, 5 µM; summary of the method: as §2
MDA-MB-231 [4] = experiment: Cytotoxicity against human MDA-MB-231 cells assessed as membrane disintegration at 2 to 5 uM; format: cell-based; conditions: mda-mb-231, 5 µM; summary of the method: as §2
MDA-MB-231 [5] = experiment: Cytotoxicity against human MDA-MB-231 cells assessed as cell detachment at 10 uM; format: cell-based; conditions: mda-mb-231, 10 µM; summary of the method: as §2
MDA-MB-231 [6] = experiment: Cytotoxicity against human MDA-MB-231 cells assessed as reduction in cell volume at 10 uM; format: cell-based; conditions: mda-mb-231, 10 µM; summary of the method: as §2
MDA-MB-231 [7] = experiment: Cytotoxicity against human MDA-MB-231 cells assessed as membrane disintegration at 10 uM; format: cell-based; conditions: mda-mb-231, 10 µM; summary of the method: as §2
MDA-MB-231 [8] = experiment: Cytotoxicity against human MDA-MB-231 cells assessed as cell death at 20 uM after 24 hrs by MTS assay relative to control; format: functional; summary of the method: as §1
MDA-MB-231 [9] = experiment: Inhibition of cell migration in human MDA-MB-231 cells at 1 uM incubated for 22 hrs by scratch wound healing assay relative to control; conditions: MDA-MB-231, 22 h
MDA-MB-231 [10] = experiment: Inhibition of cell migration in human MDA-MB-231 cells at 2 uM incubated for […] by scratch wound healing assay relative to control; format: functional
Summary of the method: (§3)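 MDA-MB-231 cells were seeded at 1 × 10^5 cells/well and grown to a confluent monolayer, then scratched with a pipet tip. Debris was rinsed with FBS-free medium. Cells were incubated 22 h at 37 °C in 10% FBS medium with compound (10, 5, 2, 1 μM), with colchicine as positive control. Wound areas were imaged at 0 and 22 h and measured. Two independent experiments in triplicate, reported as mean ± SD.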

MDA-MB-231 [11] = experiment: Inhibition of cell migration in human MDA-MB-231 cells at 5 uM incubated for […] by scratch wound healing assay relative to control; format: functional; summary of the method: as §3
MDA-MB-231 [12] = experiment: Inhibition of cell migration in human MDA-MB-231 cells at 10 uM […] by scratch wound healing assay relative to control; format: functional; conditions: MDA-MB-231, 22 h, in the assay text read “22 hrs” for “24 hrs”
Summary of the method: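 MDA-MB-231 cells in DMEM + 10% FBS, 37 °C, 5% CO2; 1 × 10^5 cells/well grown to confluence, monolayer scratched with pipet tip, debris rinsed with FBS-free medium. Incubated 22 h at 37 °C in 10% FBS medium with compound (10, 5, 2, 1 μM). Wound areas imaged at 0 and 22 h and measured; cell toxicity judged visually. Colchicine positive control. Two independent experiments in triplicate, mean ± SD.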

Row | Compound | IC50 (MDA-MB-231 [1]) [nM] | Activity (MDA-MB-231 [5]) | Activity (MDA-MB-231 [6]) | Activity (MDA-MB-231 [7]) | Activity (MDA-MB-231 [8]) [%] | inhibition at 1 µM (MDA-MB-231 [9]) [%] | further results
1 | CC[C@H](C)[C@@H]1NC(=O)[C@H](C)NC(=O)[C@H]([C@@H](C)O)NC(=O)[C@H](C(C)C)NC(=O)[C@@H]2CSSC[C@@H]3NC(=O)[C@H](C(C)C)NC(=O)[C@H](CCCNC(=N)N)NC(=O)[C@H](CC(=O)O)NC(=O)[C@H](CCCN)NC(=O)[C@@H]4CSSC[C@H](NC(=O)[C@H](CO)NC(=O)[C@H](CCC(=O)O)NC(=O)[C@H](C)NC(=O)[C@H](CSSC[C@H](NC(=O)CNC(=O)[C@H](CC(C)C)NC1=O)C(=O)N[C@@H](CO)C(=O)N4)NC(=O)[C@@H]1CCCN1C(=O)[C@H]([C@@H](C)CC)NC(=O)CNC(=O)[C@H](CC(N)=O)NC(=O)[C@H](Cc1ccc(O)cc1)NC3=O)C(=O)N[C@@H](C(C)C)C(=O)N[C@@H](Cc1ccccc1)C(=O)N[C@@H]([C@@H](C)CC)C(=O)N1CCC[C@H]1C(=O)N2 [listing 1 of 2 here] | 2700 | Toxic | Toxic | Toxic | – | – | Activity (MDA-MB-231 [2]): Toxic; Activity (MDA-MB-231 [3]): Toxic; Activity (MDA-MB-231 [4]): Toxic
2 | CC[C@H](C)[C@@H]1NC(=O)[C@H](C)NC(=O)[C@H]([C@@H](C)O)NC(=O)[C@H](C(C)C)NC(=O)[C@@H]2CSSC[C@@H]3NC(=O)[C@H](C(C)C)NC(=O)[C@H](CCCNC(=N)N)NC(=O)[C@H](CC(=O)O)NC(=O)[C@H](CCCN)NC(=O)[C@@H]4CSSC[C@H](NC(=O)[C@H](CO)NC(=O)[C@H](CCC(=O)O)NC(=O)[C@H](C)NC(=O)[C@H](CSSC[C@H](NC(=O)CNC(=O)[C@H](CC(C)C)NC1=O)C(=O)N[C@@H](CO)C(=O)N4)NC(=O)[C@@H]1CCCN1C(=O)[C@H]([C@@H](C)CC)NC(=O)CNC(=O)[C@H](CC(N)=O)NC(=O)[C@H](Cc1ccc(O)cc1)NC3=O)C(=O)N[C@@H](C(C)C)C(=O)N[C@@H](Cc1ccccc1)C(=O)N[C@@H]([C@@H](C)CC)C(=O)N1CCC[C@H]1C(=O)N2 [listing 2 of 2 here] | – | – | – | – | >80 | 0 | –
3 | CC[C@H](C)[C@@H]1NC(=O)[C@H](C)NC(=O)[C@H](CO)NC(=O)[C@H](CO)NC(=O)[C@H]([C@@H](C)CC)NC(=O)[C@@H]2CSSC[C@@H]3NC(=O)[C@H](C(C)C)NC(=O)[C@H](CCCN)NC(=O)[C@H](CC(N)=O)NC(=O)[C@H](CCCN)NC(=O)[C@@H]4CSSC[C@H](NC(=O)[C@H](CO)NC(=O)[C@H](CCC(=O)O)NC(=O)CNC(=O)[C@H](CSSC[C@H](NC(=O)CNC1=O)C(=O)N[C@@H](CO)C(=O)N4)NC(=O)[C@@H]1CCCN1C(=O)[C@H]([C@@H](C)CC)NC(=O)CNC[C@@H](C(N)=O)NC(=O)[C@H](CCCN)NC(=O)[C@H](Cc1ccc(O)cc1)NC3=O)C(=O)N[C@@H](C(C)C)C(=O)N[C@@H](Cc1c[nH]c3ccccc13)C(=O)N[C@@H]([C@@H](C)CC)C(=O)N1CCC[C@H]1C(=O)N2 [listing 1 of 2 here] | 9800 | Toxic | Toxic | Toxic | – | – | –
4 | CC[C@H](C)[C@@H]1NC(=O)[C@H](C)NC(=O)[C@H](CO)NC(=O)[C@H](CO)NC(=O)[C@H]([C@@H](C)CC)NC(=O)[C@@H]2CSSC[C@@H]3NC(=O)[C@H](C(C)C)NC(=O)[C@H](CCCN)NC(=O)[C@H](CC(N)=O)NC(=O)[C@H](CCCN)NC(=O)[C@@H]4CSSC[C@H](NC(=O)[C@H](CO)NC(=O)[C@H](CCC(=O)O)NC(=O)CNC(=O)[C@H](CSSC[C@H](NC(=O)CNC1=O)C(=O)N[C@@H](CO)C(=O)N4)NC(=O)[C@@H]1CCCN1C(=O)[C@H]([C@@H](C)CC)NC(=O)CNC[C@@H](C(N)=O)NC(=O)[C@H](CCCN)NC(=O)[C@H](Cc1ccc(O)cc1)NC3=O)C(=O)N[C@@H](C(C)C)C(=O)N[C@@H](Cc1c[nH]c3ccccc13)C(=O)N[C@@H]([C@@H](C)CC)C(=O)N1CCC[C@H]1C(=O)N2 [listing 2 of 2 here] | – | – | – | – | >80 | 15 | inhibition at 2 µM (MDA-MB-231 [10]): 50%; inhibition at 5 µM (MDA-MB-231 [11]): 60%
5 | CC[C@H](C)[C@@H]1NC(=O)[C@H](C)NC(=O)[C@H]([C@@H](C)O)NC(=O)[C@H]([C@@H](C)CC)NC(=O)[C@H]([C@@H](C)O)NC(=O)[C@@H]2CSSC[C@@H]3NC(=O)[C@H](C(C)C)NC(=O)[C@H](CCCNC(=N)N)NC(=O)[C@H](CC(=O)O)NC(=O)[C@H](CCCNC(=N)N)NC(=O)[C@@H]4CSSC[C@H](NC(=O)[C@H](CO)NC(=O)[C@H](CCC(=O)O)NC(=O)[C@H](C)NC(=O)[C@H](CSSC[C@H](NC(=O)CNC(=O)[C@H](CC(C)C)NC1=O)C(=O)N[C@@H](CO)C(=O)N4)NC(=O)[C@@H]1CCCN1C(=O)[C@H](CC(C)C)NC(=O)CNC(=O)[C@H](CC(=O)O)NC(=O)[C@H](Cc1ccc(O)cc1)NC3=O)C(=O)N[C@@H](C(C)C)C(=O)N[C@@H](Cc1ccccc1)C(=O)N[C@@H]([C@@H](C)CC)C(=O)N1CCC[C@H]1C(=O)N2 (cyclo(AESCVFIPCTITAILGCSCRDRVCYDGLPC); disulfide 4-19, 9-24, 17-30) [listing 1 of 2 here] | 1800 | Toxic | Toxic | Toxic | – | – | Activity (MDA-MB-231 [2]): Toxic; Activity (MDA-MB-231 [3]): Toxic; Activity (MDA-MB-231 [4]): Toxic
6 | CC[C@H](C)[C@@H]1NC(=O)[C@H](C)NC(=O)[C@H]([C@@H](C)O)NC(=O)[C@H]([C@@H](C)CC)NC(=O)[C@H]([C@@H](C)O)NC(=O)[C@@H]2CSSC[C@@H]3NC(=O)[C@H](C(C)C)NC(=O)[C@H](CCCNC(=N)N)NC(=O)[C@H](CC(=O)O)NC(=O)[C@H](CCCNC(=N)N)NC(=O)[C@@H]4CSSC[C@H](NC(=O)[C@H](CO)NC(=O)[C@H](CCC(=O)O)NC(=O)[C@H](C)NC(=O)[C@H](CSSC[C@H](NC(=O)CNC(=O)[C@H](CC(C)C)NC1=O)C(=O)N[C@@H](CO)C(=O)N4)NC(=O)[C@@H]1CCCN1C(=O)[C@H](CC(C)C)NC(=O)CNC(=O)[C@H](CC(=O)O)NC(=O)[C@H](Cc1ccc(O)cc1)NC3=O)C(=O)N[C@@H](C(C)C)C(=O)N[C@@H](Cc1ccccc1)C(=O)N[C@@H]([C@@H](C)CC)C(=O)N1CCC[C@H]1C(=O)N2 (cyclo(AESCVFIPCTITAILGCSCRDRVCYDGLPC); disulfide 4-19, 9-24, 17-30) [listing 2 of 2 here] | – | – | – | – | >80 | 0 | –
7 | COc1cc2c(c(OC)c1OC)-c1ccc(OC)c(=O)cc1[C@@H](NC(C)=O)CC2 [COLCHICINE] | – | – | – | – | – | 75 | inhibition at 10 µM (MDA-MB-231 [12]): 85%
8 | COc1cccc2c1C(=O)c1c(O)c3c(c(O)c1C2=O)C[C@@](O)(C(=O)CO)C[C@@H]3O[C@H]1C[C@H](N)[C@H](O)[C@H](C)O1 [DOXORUBICIN] | 900 | – | – | – | – | – | –
